Holding throughout (assay type): functional
The test system of test [1] is Bacillus subtilis. The test can be described thus: Antimicrobial activity against Bacillus subtilis ATCC 6633 after 18 hrs. To be noted: ATCC 6633, 18 h. Put shortly: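 Serial broth dilution in microtiter wells. Compounds in MeOH were dispensed and the solvent evaporated in vacuo. Inoculum came from an overnight nutrient broth culture, adjusted to 10⁵ cells per mL, in NB medium. Incubation was 18 h. MIC was read as the minimal inhibitory concentration.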

Test [2] concerns Yarrowia lipolytica. Nature of the test: Antimicrobial activity against Yarrowia lipolytica HT20after 24 hrs. Put shortly:
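Yeast tested by serial dilution in YMG medium. Compound films were left in wells after MeOH evaporation in vacuo. Inoculum came from an overnight YMG culture, adjusted to 10⁵ cells per mL. After 24 h incubation, the minimal inhibitory concentration was determined.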

In test [3] the test system is Mucor hiemalis. The test can be described thus: Antimicrobial activity against Mucor hiemalis DSM 63298 after 24 hrs. Particulars: DSM 63298, 24 h. Put shortly:
(§1)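 Serial dilution in microtiter wells with YMG medium. Compounds in MeOH were dispensed and dried in vacuo. Spores were rinsed from well-grown 9-day-old YMG agar cultures with […], then adjusted to 10⁵ per mL. Concentrations ranged from 100 to 0.1 µg mL^-1 (eight levels). Incubation was 24 h. MIC was recorded.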

The subject of test [4] is Penicillium griseofulvum. Nature of the test: Antimicrobial activity against Penicillium griseofulvum DSM 847 after 24 hrs. Particulars: DSM 847, 24 h. The procedure, abridged: as §1
In test [5] the test system is Stachybotrys chartarum. Nature of the test: Antimicrobial activity against Stachybotrys chartarum DSM 2144 after 24 hrs. Particulars: DSM 2144, 24 h. Put shortly:
as §1

For test [6], the system named is Trichoderma harzianum. Nature of the test: Antimicrobial activity against Trichoderma harzianum ATCC 64870 after 24 hrs. Particulars: ATCC 64870, 24 h. The procedure, abridged:
as §1

≈ marks a conversion by molar mass, not a printed value. Starred links: 1 amine or outer side, 2 acyl side, 3 side chain; linkers in the order of their positions; H or OH if unused. Positions of bridges follow the written chain, without caps; N, C: chain ends. Non-standard residues stand in square brackets, D forms with d. Residues, ends and D or L forms follow the SMILES beside them. Chains are numbered I, II in the order given. Actinocin(1to9) = Cc1c2oc3c(C)ccc(C(=O)[*:2])c3nc-2c(C(=O)[*:1])c(N)c1=O; NMeV = CN[C@H](C(=O)O)C(C)C; Sar = CNCC(=O)O

This is an account of results in ChEMBL document CHEMBL1158042, “Carneic acids A and B, chemotaxonomically significant antimicrobial agents from the xylariaceous ascomycete Hypoxylon carneum” (2006).

Turning to `Oc1cccc2c(-c3ccc(O)c4c(O)cccc34)ccc(O)c12`, the MIC (usually the lowest concentration found to suppress growth) in test [1] was 100 µg/mL (≈ 314 µM); in test [2] it was > 100 µg/mL; in test [3] it was 100 µg/mL (≈ 314 µM); in test [4], > 100 µg/mL; in test [5] it was > 100 µg/mL; in test [6], > 100 µg/mL.
`C/C=C(\C)[C@H]1C(C)=C[C@@H]2[C@@H]([C@H]1/C=C/C=C/C(=O)O)[C@H](C)CC[C@H]2O` [CARNEIC ACID A]: the MIC in test [1] stood at 50 µg/mL (≈ 151 µM); in test [2], 25 µg/mL (≈ 75.7 µM); in test [3], 12.5 µg/mL (≈ 37.8 µM); in test [4] it was 12 µg/mL (≈ 36.3 µM); in test [5] it was 25 µg/mL (≈ 75.7 µM); in test [6], 50 µg/mL (≈ 151 µM).
With `CC1=C[C@@H]2[C@@H]([C@@H](/C=C/C=C/C(=O)O)[C@H]1/C(C)=C/CO)[C@H](C)CC[C@H]2O` [CARNEIC ACID B], the MIC in test [1] was found to be 50 µg/mL (≈ 144 µM); in test [2] it was 25 µg/mL (≈ 72.2 µM); in test [3], 12.5 µg/mL (≈ 36.1 µM); in test [4] it was 25 µg/mL (≈ 72.2 µM); in test [5], 25 µg/mL (≈ 72.2 µM); in test [6], 50 µg/mL (≈ 144 µM).
Take `Cc1c2oc3c(C)ccc(C(=O)N[C@@H]4C(=O)N[C@H](C(C)C)C(=O)N5CCC[C@H]5C(=O)N(C)CC(=O)N(C)[C@@H](C(C)C)C(=O)O[C@@H]4C)c3nc-2c(C(=O)N[C@@H]2C(=O)N[C@H](C(C)C)C(=O)N3CCC[C@H]3C(=O)N(C)CC(=O)N(C)[C@@H](C(C)C)C(=O)O[C@@H]2C)c(N)c1=O` [DACTINOMYCIN] (I: T[dV]P[Sar][NMeV] / II: T[dV]P[Sar][NMeV]; ester I:1-I:C, II:1-II:C; linker I:N-II:N via Actinocin(1to9)): the MIC in test [1] was > 100 µg/mL; in test [2] it was 6.25 µg/mL (≈ 4.98 µM); in test [3], 3.12 µg/mL (≈ 2.49 µM); in test [4], 3.12 µg/mL (≈ 2.49 µM); in test [5], 3.12 µg/mL (≈ 2.49 µM); in test [6], 6.25 µg/mL (≈ 4.98 µM).
Take `CC1(C)S[C@@H]2[C@H](NC(=O)Cc3ccccc3)C(=O)N2[C@H]1C(=O)O` [PENICILLIN G]: the MIC in test [1] is 3.12 µg/mL (≈ 9.33 µM); in test [2] it was > 100 µg/mL; in test [3], > 100 µg/mL; in test [4], > 100 µg/mL; in test [5], > 100 µg/mL; in test [6] it was > 100 µg/mL.
`CC(=O)OC/C=C/C1=CC2=C(CO1)C(=O)[C@](C)(O)[C@H](OC(=O)c1c(C)cc(O)cc1O)C2` [RUBIGINOSIN A]: the MIC in test [1] is 50 µg/mL (≈ 113 µM); in test [2], 100 µg/mL (≈ 225 µM); in test [3] it was 25 µg/mL (≈ 56.3 µM); in test [4] it was > 100 µg/mL; in test [5], 100 µg/mL (≈ 225 µM); in test [6], > 100 µg/mL.
